Compounds with a hit are over-represented: about 1.9% of the library has one in this group of screens.
Runt-SMMHC FRET – inhibitors of RUNX1 Runt–CBFb-SMMHC binding, primary screen, biochemical, FRET, Cerulean-Runt, Venus-CBFb-SMMHC, uHTS; 220,000 compounds, 0.74% hits; inhibition, % at 20 µM; AID 1434, 2008; Runt-related transcription factor 1 (Homo sapiens) + Core-binding factor subunit beta …; Cerulean-Runt/Venus-CBFb-SMMHC FRET ratio 530/480, 1 h;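 active = mean inhibition across duplicate retests at 20 µM reaching about 50%, limit read from the data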;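 note: inhibitors lower the FRET ratio by blocking Runt binding to CBFb-SMMHC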
Runt-CBFb FRET – inhibitors of RUNX1 Runt–CBFb binding, primary screen, biochemical, FRET, Cerulean-Runt, Venus-CBFb, uHTS | 220,000 compounds, 0.46% hits | Runt-related transcription factor 1 (Homo sapiens) + Core-binding factor subunit beta … | AID 1496, 2009 | inhibition, % at 20 µM | Cerulean-Runt/Venus-CBFb FRET ratio 530/480, 1 h;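 active = inhibition over about 50% at 20 µM in the single-dose screen, limit read from the data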
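System: Cerulean-labeled Runt domain protein | Quantity: 100 nM of each labeled protein | Schedule: 1 h compound exposure, room temperature | Detection: Fluorescence energy transfer, 422 nm excitation, 530/480 nm emission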
Hck-Nef inh – inhibitors of Nef-activated human Hck kinase, primary screen, biochemical, Z-Lyte FRET, 384-well, Hck-YEEI; Tyrosine-protein kinase HCK (Homo sapiens), P08631; Recombinant Hck-YEEI plus Nef, Z-Lyte FRET kinase assay; inhibition, % at 20 µM; 220,000 compounds, 0.68% hits;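 active = Hck-Nef kinase inhibition above about 50%, limit read from the data; inactive = inhibition below that limit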
TbHK1 inh – Trypanosoma brucei hexokinase 1 inhibitors, primary screen, biochemical, G6PDH-coupled NADH absorbance, MLSCN library | hexokinase 1 [Trypanosoma brucei] | recombinant TbHK1, G6PDH-coupled NADH A340 | inhibition, % at 10 µM | 220,000 compounds, 0.11% hits | AID 1430, 2008;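 active = inhibition of 50% or more in the single-dose primary screen; inactive = inhibition below 50%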
RanGTP-Impb inh – inhibitors of RanGTP-importin-beta interaction, primary screen, biochemical, FRET, CFP-Ran, YFP-importin-beta, homogeneous. AID 2216, 2009. 300,000 compounds, 1.1% hits. Ran GTPase (GTP-bound) - importin-beta complex. inhibition, % (test concentration not listed). cell-free CFP-Ran/YFP-importin-beta FRET ratio;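 active = more than half of the replicate wells show a fall in the fluorescence ratio signal beyond about 16%, limit read from the data, passing the limit was not always enough; inconclusive = exactly half of the replicate wells pass the set limit; inactive = fewer than half of replicates pass the limit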
Large screens that a line does not name were inactive.

CC(C)c1ccc(C2C3CSCC=C3C(C#N)=C(N)C2(C#N)C#N)cc1 (centres undefined)	RanGTP-Impb inh 16.4
CN(C)S(=O)(=O)c1ccc(N2CCCC2)c(C(=O)NCC2CCCCC2)c1	none
O=C(O)c1cccc(-n2cccc2/C=C2/NC(=O)N(c3ccc(Cl)cc3)C2=O)c1	Hck-Nef inh 82 (not shown: RanGTP-Impb inh)
CC(C)C1OC2(C)OC(=N)C1(C#N)C(C#N)(C#N)C2c1ccccc1 (centres undefined)	Runt-SMMHC FRET 63, RanGTP-Impb inh 32
CCn1c(CSc2nccn2C)nc2cc(C(=O)O)ccc21	Runt-SMMHC FRET 53
COc1cc(/C=N\Nc2nc(-c3ccc(C)cc3)c(NC(C)=O)s2)ccc1O	Hck-Nef inh 105
CC(=O)Oc1cc2oc(=O)c3c(c2cc1Cl)CCC3	Runt-SMMHC FRET 178, Runt-CBFb FRET 81, Hck-Nef inh 111
CN1CC=C2C(C#N)=C(N)C(C#N)(C#N)C(c3ccsc3)C2C1 (centres undefined)	Runt-SMMHC FRET 80.4, Runt-CBFb FRET 66.1, RanGTP-Impb inh 65.3
N#CC1=C(N)C(C#N)(C#N)C(c2ccncc2)C2CN(C(=O)OCc3ccccc3)CC=C12 (centres undefined)	none
C#CCn1c(C)cc(C)c(S(=O)(=O)c2ccccc2)c1=O	none
O=C(NCCN1CCCC1)c1ccc(Cl)cc1	none
COC(=O)CCc1c(C)c(C#N)c2nc3ccccc3n2c1N1CCCC1	RanGTP-Impb inh 17
CCOC(=O)N1CCC(NC(=O)c2cc3cc4cc(OC)ccc4nc3o2)CC1	RanGTP-Impb inh 21
O=C(c1ccc(F)cc1F)N1CCN(c2n[nH]c(=O)[nH]c2=O)CC1	none
Cc1ccc(C2c3sc(=O)[nH]c3SC3C4CC(C5C(=O)N(C(C)C(=O)O)C(=O)C45)C23)cc1 (centres undefined)	RanGTP-Impb inh 58
NC1=NC(c2ccc(Cl)cc2)C(C(=O)c2ccccc2)N1 (centres undefined)	none
CC(=O)Nc1ccc(S(=O)(=O)N2CCc3cc4c(cc3C2)OCCCO4)cc1	none (no result: Runt-SMMHC FRET, Runt-CBFb FRET, Hck-Nef inh, TbHK1 inh)
COC(=O)c1c(NC(=O)CC2SC(N)=NC2=O)sc(C)c1C (centres undefined)	none
CC(=O)N=c1c(C#N)cc2c(=O)n3ccccc3nc2n1Cc1ccccc1	Runt-SMMHC FRET 81.1, Runt-CBFb FRET 138.3, RanGTP-Impb inh 32.4
COc1ccc2cc(C#N)c(N3CCN(Cc4nnnn4CCC(C)C)CC3)nc2c1	none
CC1(c2ccc(OC(F)F)cc2)NC(=O)N(/N=C/c2c(O)ccc3ccccc23)C1=O (centres undefined)	Runt-SMMHC FRET 71
CCCCCCc1cc2cc(S(=O)(=O)c3ccc(C)cc3)c(=O)oc2cc1O	Hck-Nef inh 80, RanGTP-Impb inh 163
Cc1ccc(C)c(N2CCN(S(=O)(=O)c3ccc4c(c3)NC(=O)CC(=O)N4)CC2)c1	none (no result: Runt-SMMHC FRET, Runt-CBFb FRET, Hck-Nef inh, TbHK1 inh)
CCn1c2ccccc2c(=O)c2ccccc21	Runt-SMMHC FRET 91, Hck-Nef inh 142, RanGTP-Impb inh 145
O=C(O)CCN1C(=O)C2C3CC(C2C1=O)C1C(c2ccccc2)c2sc(=O)n(-c4ccccc4)c2SC31 (centres undefined)	none
Cn1c(=O)oc2cc(S(=O)(=O)NCCC(=O)N3CCN(c4ccccc4)CC3)ccc21	none (no result: Runt-SMMHC FRET, Runt-CBFb FRET, Hck-Nef inh, TbHK1 inh)
Cc1c(Cl)cccc1NC(=O)C1CC2CCC1C2 (centres undefined)	none (no result: Runt-SMMHC FRET, Runt-CBFb FRET, Hck-Nef inh, TbHK1 inh)
Cc1ccc(S(=O)(=O)Oc2ccc(C3C4=C(CCCC4=O)N(CCC(=O)O)C4=C3C(=O)CCC4)cc2Cl)cc1	RanGTP-Impb inh 129 (no result: Runt-SMMHC FRET)
CCCc1cc(NCCCO)n2c(nc3ccccc32)c1C#N	Hck-Nef inh 194, RanGTP-Impb inh 30
COC(=O)Cn1ncc(N(C)Cc2ccccc2)c(Cl)c1=O	none (no result: Runt-SMMHC FRET, Runt-CBFb FRET, Hck-Nef inh, TbHK1 inh)
COc1ccc(-c2cn(Cc3ccc(C)cc3)nn2)cc1	none (no result: Runt-SMMHC FRET, Runt-CBFb FRET, Hck-Nef inh, TbHK1 inh)
CC1(C)CC(=O)C(C=Nc2cccc(/N=C/C3=C(O)CC(C)(C)CC3=O)n2)=C(O)C1	RanGTP-Impb inh 32
CN1CC=C2C(C#N)=C(N)C(C#N)(C#N)[C@H](c3cccc(Cl)c3)C2C1 (some centres undefined)	Runt-SMMHC FRET 58.0, RanGTP-Impb inh 45.0
CCCC1=C(C(=O)OCC)C(c2cccs2)C(C#N)=C(N)O1 (centres undefined)	RanGTP-Impb inh 30
